hERG protect – compounds protecting human hERG from proarrhythmic drug block | Q12809 | CHO-hERG, FluxOR thallium flux, dofetilide IC70 present | activation (rescue from dofetilide block), less the hit threshold, % at 10 µM | actives 0.51% (n = 310,000) | AID 1511;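 active = activation above the mean of controls blocked by dofetilide plus 5 SD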;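 note: thallium influx through hERG after potassium depolarization seen as dye fluorescence rise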
KCNQ1 act – potentiators or activators of human KCNQ1 potassium channel | actives 0.35% (n = 310,000) | CHO-K1 KCNQ1, thallium flux FluxOR fluorescence; stronger effect = higher value | B-score at 10 µM;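 active = fluorescence ratio B-score, a plate-corrected score, at least three library SD, with initial intensity B-score within 5 SD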
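assay system = KCNQ1-transfected CHO-K1 cells | medium = assay buffer with matched DMSO | probe or stimulus = depolarizing K+/Tl+ stimulus, K2SO4 and Tl2SO4 each 12.5 mM in 5x stock | dosing = single dose | incubation = dye 90 min, compound 20 min, room temperature | detection = kinetic FluxOR fluorescence, 10 s baseline plus 110 s post-stimulus | evaluation = ratio B score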
KCNQ1 block – human KCNQ1 channel inhibition; CHO-K1 KCNQ1, FluxOR thallium flux fluorescence; stronger effect = higher value; P51787; B-score at 10 µM; actives 1.3% (n = 310,000);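 active = compounds whose thallium flux B-score, printed positive for inhibition, exceeds three library SD while starting fluorescence stays within three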;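 note: channel opened by potassium depolarization with thallium stimulus after 20 min compound exposure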
KCNK9 inh – inhibitors of human KCNK9 two-pore domain potassium channel. Q9NPC2. HEK293 KCNK9, FluxOR thallium flux fluorescence; stronger effect = lower value. B-score at 10 µM. actives 1.2% (n = 310,000);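 active = ratio B-score over 3 SD below the library mean, with starting fluorescence within 5 SD of its mean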;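 note: negative B-score means less thallium flux so channel inhibition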
Target sequence (Q9NPC2 whole entry, looked up, the tested form may be a part): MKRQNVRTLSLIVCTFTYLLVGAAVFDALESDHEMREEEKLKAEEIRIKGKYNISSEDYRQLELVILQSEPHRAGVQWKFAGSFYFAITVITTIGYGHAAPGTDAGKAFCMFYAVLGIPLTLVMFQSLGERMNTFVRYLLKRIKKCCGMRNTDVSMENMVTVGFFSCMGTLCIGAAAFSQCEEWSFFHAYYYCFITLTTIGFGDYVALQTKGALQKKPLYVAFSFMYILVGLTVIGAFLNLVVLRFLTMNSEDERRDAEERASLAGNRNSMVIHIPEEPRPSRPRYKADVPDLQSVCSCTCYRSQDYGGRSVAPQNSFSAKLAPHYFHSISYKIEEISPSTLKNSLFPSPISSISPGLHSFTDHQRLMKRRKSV
Kir21 inh – inhibitors of mouse Kir2.1 inward-rectifier potassium channel; P35561; HEK293-Kir2.1, FluxOR thallium flux fluorescence; stronger effect = lower value; B-score at 10 µM; actives 0.85% (n = 310,000); AID 1672;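 active = fluorescence ratio B-score at or below minus 3 SD of library scores, with starting-brightness B-score within 2 SD, cut at about -4.2 in these data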;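 note: channel flux triggered by added potassium and thallium sulfate stimulus; B-score of peak minus minimum fluorescence over baseline after thallium stimulus; more negative B-score means stronger Kir2.1 block with less thallium influx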
KCNK3 block – human KCNK3 channel inhibition, primary screen. B-score at 10 µM. O14649. actives 0.84% (n = 340,000). CHO-KCNK3 thallium flux, FluxOR fluorescence; stronger effect = lower value;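 active = B-score under library mean minus 4 SD, starting fluorescence ratio at most library mean plus 5 SD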;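 note: more negative B-score means stronger inhibition of thallium flux through KCNK3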
KCNK9 block conf – human KCNK9 inhibitor confirmation | HEK293 KCNK9 cells, FluxOR thallium flux fluorescence | actives 43% (n = 4,900) | AID 492992 | inhibition, % at 10 µM | shares compounds with KCNK9 inh;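 active = thallium signal inhibited by more than 5 SD of the compound-free buffer control wells, on both duplicate plates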;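 note: 0% = assay buffer control wells without compound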
Kir2-1 spec – mouse Kir2.1 off-target activity of KCNK9 modulators; inhibition, % at 10 µM; AID 492993; shares compounds with KCNK9 inh; actives 4% (n = 4,900); Kir2.1 cells, FluxOR thallium flux fluorescence;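 active = thallium signal drop more than 5 SD beyond the mean of the no-compound control wells, seen in both duplicate plates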;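 note: signal is fluorescence rise after thallium addition divided by baseline fluorescence; plate controls were assay buffer only for no effect and full block by chlorpromazine control for full effect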
HEK293 Tl ctr – second check of KCNK9 modulator effects in non-induced HEK293 cells; shares compounds with KCNK9 inh; FluxOR thallium flux; inhibition, % at 10 µM; actives 40% (n = 4,900); AID 492997;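 active = thallium signal drop beyond 5 SD of the untreated control mean, on both duplicate plates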;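 note: plate controls were buffer only IC0 wells for no effect and SID17386958 at its maximal inhibitory level for full effect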
The depositor's hits bear a star; ! = not active in a repeat. A selection: hits, their analogues and other compounds. The true share with any hit is near 3.7%.

What do the screens show for `O=C(Nc1ccc([N+](=O)[O-])cn1)C1CC1`?
hERG protect: -5; KCNQ1 act: inactive; KCNQ1 block: inactive; KCNK9 inh: inactive; Kir21 inh: 0.89; KCNK3 block: inactive

Results for BrC(/C=N/N1CCN(Cc2ccccc2)CC1)=C/c1ccccc1 ?
hERG protect: -11; KCNQ1 act: inactive; KCNQ1 block: inactive; KCNK9 inh: inactive; Kir21 inh: 2.1; KCNK3 block: inactive; KCNK9 block conf: inactive; Kir2-1 spec: inactive; HEK293 Tl ctr: inactive

How did CCOC(=O)C1CCCN(CC(=O)N(C)c2c(N)n(Cc3ccccc3)c(=O)[nH]c2=O)C1 (stereo not drawn) do in these assays?
KCNK3 block: inactive

What do the screens show for `COc1ccc(NC(=O)c2cnc(SC)nc2C)c(OC)c1`?
hERG protect: -6; KCNQ1 act: inactive; KCNQ1 block: inactive; KCNK9 inh: inactive; Kir21 inh: -0.12; KCNK3 block: inactive

Results for C=CC(=O)Nc1cccc(N(C)c2ccnc(Nc3ccc(N4CCN(C)CC4)cc3)n2)c1 ?
KCNK3 block: inactive

What do the screens show for `CC(=O)Nc1ccc(C(=O)NNC(=O)C2C3CCCCC32)cc1` (stereo not drawn)?
hERG protect: -2; KCNQ1 act: inactive; KCNQ1 block: inactive; KCNK9 inh: inactive; Kir21 inh: 1.7; KCNK3 block: inactive

Results for COc1ccc2cc(C(=O)C3CCCN(C(=O)c4cccnc4)C3)ccc2c1 (stereo not drawn) ?
hERG protect: -11; KCNQ1 act: inactive; KCNQ1 block: inactive; KCNK9 inh: inactive; Kir21 inh: 1.4; KCNK3 block: inactive

What do the screens show for `CC(C)NC(=O)c1ccc(N(Cc2ccc(Cl)cc2)S(C)(=O)=O)cc1`?
hERG protect: -9; KCNQ1 act: inactive; KCNQ1 block: inactive; KCNK9 inh: inactive; Kir21 inh: 1.8; KCNK3 block: inactive

How did COc1ccccc1-c1nc(C#N)c(N2CCc3ccccc3C2)o1 do in these assays?
hERG protect: -15; KCNQ1 act: inactive; KCNQ1 block: inactive; KCNK9 inh: -21*; Kir21 inh: -0.41; KCNK3 block: -13*; KCNK9 block conf: 67%*; Kir2-1 spec: inactive; HEK293 Tl ctr: inactive

Results for CCN(CC(=O)Nc1ccccc1C(F)(F)F)C(=O)c1cc(-c2ccccc2)nn1-c1ccccc1 ?
hERG protect: -16; KCNQ1 act: inactive; KCNQ1 block: inactive; KCNK9 inh: inactive; Kir21 inh: -0.44; KCNK3 block: inactive

How did Cc1ccccc1OCc1n(CC(=O)OC2CC(C)CCC2C(C)C)c2ccccc2[n+]1C (stereo not drawn) do in these assays?
hERG protect: -30; KCNQ1 act: inactive; KCNQ1 block: 8*!; KCNK9 inh: -17*; Kir21 inh: -15*; KCNK3 block: -13*; KCNK9 block conf: 70%*; Kir2-1 spec: 78%*!; HEK293 Tl ctr: inactive

Results for CCOC(=O)C1CSC2(CCC(c3ccccc3)CC2)N1 (stereo not drawn) ?
hERG protect: -11; KCNQ1 act: inactive; KCNQ1 block: inactive; KCNK9 inh: inactive; Kir21 inh: -2.4; KCNK3 block: inactive; KCNK9 block conf: inactive; Kir2-1 spec: inactive; HEK293 Tl ctr: inactive

Results for N#CC(c1ccc(Cl)cc1)N1CCOCC1 (stereo not drawn) ?
hERG protect: -4; KCNQ1 act: inactive; KCNQ1 block: inactive; KCNK9 inh: inactive; Kir21 inh: 0.07; KCNK3 block: inactive

How did Cc1ccc2c(c1)N(C(=O)CCC(=O)NCc1cccc(Br)c1)CC(C)O2 (stereo not drawn) do in these assays?
hERG protect: -15; KCNQ1 act: inactive; KCNQ1 block: inactive; KCNK9 inh: inactive; Kir21 inh: -0.02; KCNK3 block: inactive; KCNK9 block conf: inactive; Kir2-1 spec: inactive; HEK293 Tl ctr: inactive

How did C[C@H]1CCC(=O)N([C@H](CSc2ccc(Br)cc2)Cc2ccccc2)CC1 do in these assays?
KCNK3 block: inactive

Results for CC(C)CC(OC(=O)CC1Sc2ccccc2NC1=O)C(=O)NC1CCCC1 (stereo not drawn) ?
hERG protect: -6; KCNQ1 act: inactive; KCNQ1 block: inactive; KCNK9 inh: -8.9*; Kir21 inh: 1.8; KCNK3 block: inactive; KCNK9 block conf: inactive; Kir2-1 spec: inactive; HEK293 Tl ctr: inactive

What do the screens show for `CN(Cc1ccccc1)C(=O)c1cccc(NC(=O)Cc2ccc(NC(=O)C3CCN(C(=O)C4CCC4)CC3)cc2)c1`?
KCNK3 block: inactive

Results for Cc1cc(Cl)c(OCCOCCN2CCN(C)CC2)c(Br)c1 ?
hERG protect: -8; KCNQ1 act: inactive; KCNQ1 block: inactive; KCNK9 inh: inactive; Kir21 inh: -0.05; KCNK3 block: inactive

What do the screens show for `Cc1ccc(S(=O)(=O)N2CCN(C(=O)COC(=O)COc3ccc(Cl)cc3C)CC2)c(C)c1`?
KCNK3 block: inactive

Results for CCN(CC)CC(=O)Nc1sc(C)cc1C(=O)c1ccccc1 ?
hERG protect: -6; KCNQ1 act: inactive; KCNQ1 block: inactive; KCNK9 inh: inactive; Kir21 inh: -0.89; KCNK3 block: inactive

High-throughput results deposited in PubChem BioAssay by Johns Hopkins Ion Channel Center.
